Measurements published in ChEMBL document CHEMBL1129355, “Synthesis of 3 beta-aryl-8-azabicyclo[3.2.1]octanes with high binding affinities and selectivities for the serotonin transporter site” (J Med Chem, 1996).

What was measured:
[1] = molecular target: Norepinephrine transporter (Rattus norvegicus, UniProt Q9WTR4); test: Displacement of [3H]-nisoxatine from Norepinephrine transporter of rat forebrain membrane; format: tissue-based, Brain
[2] = molecular target: Sodium-dependent serotonin transporter (Rattus norvegicus, UniProt P31652); test: Displacement of [3H]paroxetine from Serotonin transporter of rat frontal cortex membrane; format: tissue-based
Method in brief: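 Rat frontal cortex membranes (50 mg original wet weight) with 0.4 nM [3H]paroxetine. Nonspecific binding defined with 10 μM fluoxetine. Displacement curves used 7-10 unlabeled-analog concentrations. Ki came from the Cheng-Prusoff equation. Mean ± SEM of at least three experiments, each in triplicate.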

[3] = molecular target: Monoamine transporters; serotonin & dopamine (Rattus norvegicus) (UniProt P31652+P23977); test: Relative affinity for dopamine and Serotonin transporters; format: protein assay
Method in brief: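 Ratio of DAT IC50 ([125I]RTI-55, rat striatum) to SERT Ki ([3H]paroxetine, rat frontal cortex), each from displacement curves of 7-10 concentrations. Triplicate runs, at least three experiments.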

[4] = molecular target: Sodium-dependent dopamine transporter (Rattus norvegicus, UniProt P23977); test: Displacement of [125I]RTI-55 from dopamine transporter of rat brain membranes; format: cell membranes, Membrane
Method in brief: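 Rat striatal membranes (0.5 mg original wet weight) with 10 pM [125I]RTI-55. Nonspecific binding defined with a 1 μM tropane analog. Displacement curves used 7-10 unlabeled-analog concentrations. IC50 was reported because binding is multiphasic. Mean ± SEM of at least three experiments, each in triplicate.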

Sequence of Norepinephrine transporter (Q9WTR4 whole entry): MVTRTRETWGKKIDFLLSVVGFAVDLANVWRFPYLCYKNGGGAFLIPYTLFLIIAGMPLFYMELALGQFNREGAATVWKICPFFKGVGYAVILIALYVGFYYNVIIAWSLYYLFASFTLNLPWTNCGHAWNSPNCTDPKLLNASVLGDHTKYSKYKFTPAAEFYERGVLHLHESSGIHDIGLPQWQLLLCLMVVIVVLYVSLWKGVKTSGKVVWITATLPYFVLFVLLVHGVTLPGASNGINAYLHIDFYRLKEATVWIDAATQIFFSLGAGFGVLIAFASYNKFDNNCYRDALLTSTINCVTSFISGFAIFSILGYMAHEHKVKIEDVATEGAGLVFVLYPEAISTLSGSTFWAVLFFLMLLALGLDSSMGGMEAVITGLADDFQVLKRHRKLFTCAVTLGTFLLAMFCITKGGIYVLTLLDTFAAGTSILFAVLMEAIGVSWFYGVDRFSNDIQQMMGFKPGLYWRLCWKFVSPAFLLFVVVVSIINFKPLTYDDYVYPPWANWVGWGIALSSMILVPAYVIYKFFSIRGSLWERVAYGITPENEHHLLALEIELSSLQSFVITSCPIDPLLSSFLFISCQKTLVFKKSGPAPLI
Sequence of Sodium-dependent serotonin transporter (P31652 whole entry): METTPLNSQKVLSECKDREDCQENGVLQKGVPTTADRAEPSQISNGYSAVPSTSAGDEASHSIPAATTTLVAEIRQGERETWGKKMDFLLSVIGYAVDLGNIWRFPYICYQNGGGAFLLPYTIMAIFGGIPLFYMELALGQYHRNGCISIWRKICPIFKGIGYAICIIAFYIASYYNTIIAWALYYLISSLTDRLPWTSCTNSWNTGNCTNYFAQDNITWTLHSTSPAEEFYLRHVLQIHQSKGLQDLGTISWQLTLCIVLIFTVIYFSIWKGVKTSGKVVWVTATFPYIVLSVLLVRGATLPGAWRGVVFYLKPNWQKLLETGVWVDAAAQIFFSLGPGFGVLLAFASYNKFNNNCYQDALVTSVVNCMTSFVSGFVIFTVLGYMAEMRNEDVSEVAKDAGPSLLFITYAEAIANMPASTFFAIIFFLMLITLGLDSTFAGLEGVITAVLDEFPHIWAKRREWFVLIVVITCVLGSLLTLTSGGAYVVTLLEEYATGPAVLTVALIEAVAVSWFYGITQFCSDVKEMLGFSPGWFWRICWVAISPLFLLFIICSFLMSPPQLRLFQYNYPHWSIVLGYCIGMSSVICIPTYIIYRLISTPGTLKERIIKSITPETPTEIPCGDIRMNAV
Sequence of Sodium-dependent dopamine transporter (P23977 whole entry): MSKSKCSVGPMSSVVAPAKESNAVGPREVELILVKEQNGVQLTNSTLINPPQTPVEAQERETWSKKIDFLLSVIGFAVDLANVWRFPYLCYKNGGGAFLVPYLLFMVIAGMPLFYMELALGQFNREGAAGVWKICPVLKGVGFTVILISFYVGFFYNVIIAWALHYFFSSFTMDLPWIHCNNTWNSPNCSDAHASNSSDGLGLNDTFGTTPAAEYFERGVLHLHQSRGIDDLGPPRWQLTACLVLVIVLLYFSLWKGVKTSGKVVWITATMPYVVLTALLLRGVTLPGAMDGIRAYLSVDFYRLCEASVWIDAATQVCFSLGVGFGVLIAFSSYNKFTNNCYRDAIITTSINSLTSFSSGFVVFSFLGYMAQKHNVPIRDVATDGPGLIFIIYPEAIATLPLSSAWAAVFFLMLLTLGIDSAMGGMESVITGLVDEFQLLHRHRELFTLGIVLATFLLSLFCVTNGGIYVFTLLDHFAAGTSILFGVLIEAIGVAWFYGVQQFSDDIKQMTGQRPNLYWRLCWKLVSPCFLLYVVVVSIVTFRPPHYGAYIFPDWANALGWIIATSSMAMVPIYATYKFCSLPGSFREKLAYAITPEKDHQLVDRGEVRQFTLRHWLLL
Sequence of Monoamine transporters; serotonin & dopamine (Rattus norvegicus) (P23977 whole entry, looked up): as the sequence (P23977 whole entry) above
Sequence of Monoamine transporters; serotonin & dopamine (Rattus norvegicus) (P31652 whole entry, looked up): as the sequence (P31652 whole entry) above

## CCC(=O)C1C2CCC(CC1c1ccc(C(C)C)cc1)N2 (configuration not stated)
[1]
  Ki: 0.15 µM
[2]
  Ki: 0.0053 µM
[3]
  Ratio: 72
[4]
  IC50: 0.54 µM

## CCC(=O)C1C2CCC(CC1c1ccc(C)cc1)N2 (configuration not stated)
[1]
  Ki: 0.0055 µM
[2]
  Ki: 0.019 µM
[3]
  Ratio: 0.25
[4]
  IC50: 0.0047 µM

## C=C(C)c1ccc(C2CC3CCC(N3)C2C(=O)CC)cc1 (configuration not stated)
[1]
  Ki: 0.094 µM
[2]
  Ki: 0.00011 µM
[3]
  Ratio: 150
[4]
  IC50: 0.016 µM

## C=Cc1ccc(C2CC3CCC(N3)C2C(=O)CC)cc1 (configuration not stated)
[1]
  Ki: 0.0109 µM
[2]
  Ki: 0.00032 µM
[3]
  Ratio: 4.7
[4]
  IC50: 0.0015 µM

## CCC(=O)C1C(c2ccc(C(CC)CC)cc2)CC2CCC1N2C (configuration not stated)
[1]
  Ki: > 10 µM
[2]
  Ki: 0.54 µM
[3]
  Ratio: 0.5
[4]
  IC50: 0.27 µM

## C=C(C)c1ccc(C2CC3CCC(C2C(=O)CC)N3C)cc1 (configuration not stated)
[1]
  Ki: 0.794 µM
[2]
  Ki: 0.00082 µM
[3]
  Ratio: 8.8
[4]
  IC50: 0.0072 µM

## CCC(=O)C1C(c2ccc(C3CCCCC3)cc2)CC2CCC1N2C (configuration not stated)
[1]
  Ki: > 10 µM
[2]
  Ki: 0.097 µM
[3]
  Ratio: 3.3
[4]
  IC50: 0.32 µM

## C=Cc1ccc(C2CC3CCC(C2C(=O)CC)N3C)cc1 (configuration not stated)
[1]
  Ki: 0.078 µM
[2]
  Ki: 0.0032 µM
[3]
  Ratio: 0.28
[4]
  IC50: 0.0009 µM

## CCC(=O)C1C(c2ccc(C)cc2)CC2CCC1N2C (configuration not stated)
[1]
  Ki: 0.16 µM
[3]
  Ratio: 0.063

## CCC(=O)C1C2CCC(CC1c1ccc(C(CC)CC)cc1)N2 (configuration not stated)
[1]
  Ki: 5.1 µM
[2]
  Ki: 0.15 µM
[3]
  Ratio: 1.27
[4]
  IC50: 0.19 µM

## CCC(=O)C1C2CCC(CC1c1ccc3ccccc3c1)N2 (configuration not stated)
[1]
  Ki: 0.44 µM
[2]
  Ki: 0.00022 µM
[4]
  IC50: 0.036 µM

## CCC(=O)C1C2CCC(CC1c1ccc(C3CCCCC3)cc1)N2 (configuration not stated)
[1]
  Ki: 4.3 µM
[2]
  Ki: 0.085 µM
[3]
  Ratio: 5.8
[4]
  IC50: 0.49 µM

## CCC(=O)C1C(c2ccc3ccccc3c2)CC2CCC1N2C (configuration not stated)
[1]
  Ki: 0.0029 µM
[3]
  Ratio: 0.31
